{"source": "ChEMBL document CHEMBL3352563", "about": "“Design, synthesis and molecular docking of substituted 3-hydrazinyl-3-oxo-propanamides as anti-tubercular agents” (Bioorg Med Chem Lett, 2014)", "key": {"[1]": {"test_system": "Mycobacterium tuberculosis", "assay": "Anti-tubercular activity against Mycobacterium tuberculosis H37Rv by resazurin microtitre assay", "assay_type": "functional", "how_it_was_run": "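Value is the minimum inhibitory concentration (MIC) found by the resazurin microtitre (REMA) method.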"}, "[2]": {"target": "T1, Serine/threonine-protein kinase PknB (Mycobacterium tuberculosis, UniProt P9WI81)", "T1 sequence (P9WI81 whole entry)": "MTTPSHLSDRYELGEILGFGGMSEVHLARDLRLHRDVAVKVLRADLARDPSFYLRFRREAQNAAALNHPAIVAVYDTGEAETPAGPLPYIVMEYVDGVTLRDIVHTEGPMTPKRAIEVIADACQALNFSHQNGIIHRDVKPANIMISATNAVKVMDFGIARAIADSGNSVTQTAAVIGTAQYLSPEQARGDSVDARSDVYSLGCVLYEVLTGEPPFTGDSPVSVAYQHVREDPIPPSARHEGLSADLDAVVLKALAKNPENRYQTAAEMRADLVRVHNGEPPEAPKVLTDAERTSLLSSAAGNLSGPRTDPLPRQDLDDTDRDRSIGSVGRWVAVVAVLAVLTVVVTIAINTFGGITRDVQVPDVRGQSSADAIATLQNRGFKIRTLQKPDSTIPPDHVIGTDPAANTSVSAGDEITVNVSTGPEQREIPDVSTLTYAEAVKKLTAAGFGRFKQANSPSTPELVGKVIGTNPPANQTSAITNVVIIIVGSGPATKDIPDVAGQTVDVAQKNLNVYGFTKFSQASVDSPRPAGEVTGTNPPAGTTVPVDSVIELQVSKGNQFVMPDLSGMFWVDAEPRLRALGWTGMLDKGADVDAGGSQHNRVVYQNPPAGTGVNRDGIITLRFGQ", "assay": "Inhibition of Mycobacterium tuberculosis PknB"}}}
{"smiles": "COc1ccc(OC)c(NC(=O)CC(=O)NN)c1", "values": [{"measurement": "MIC", "setting": "[1]", "result": "> 100", "unit": "µg/mL"}, {"measurement": "Ki", "setting": "[2]", "result": 7.01, "unit": "µM"}]}
{"smiles": "NNC(=O)CC(=O)Nc1ccc([N+](=O)[O-])cc1[N+](=O)[O-]", "values": [{"measurement": "MIC", "setting": "[1]", "result": "> 100", "unit": "µg/mL"}, {"measurement": "Ki", "setting": "[2]", "result": 6.38, "unit": "µM"}]}
{"smiles": "NNC(=O)CC(=O)Nc1ccc(C(=O)O)cc1", "values": [{"measurement": "MIC", "setting": "[1]", "result": 12.5, "unit": "µg/mL"}, {"measurement": "Ki", "setting": "[2]", "result": 3.86, "unit": "µM"}]}
{"smiles": "CCCCc1ccc(NC(=O)CC(=O)NN)cc1", "values": [{"measurement": "MIC", "setting": "[1]", "result": 12.5, "unit": "µg/mL"}, {"measurement": "Ki", "setting": "[2]", "result": 26.5, "unit": "µM"}]}
{"smiles": "NNC(=O)CC(=O)Nc1ccc(S(=O)(=O)O)cc1", "values": [{"measurement": "MIC", "setting": "[1]", "result": 50, "unit": "µg/mL"}, {"measurement": "Ki", "setting": "[2]", "result": 7.59, "unit": "µM"}]}
{"smiles": "COc1ccc(NC(=O)CC(=O)NN)c(OC)c1", "values": [{"measurement": "MIC", "setting": "[1]", "result": "> 100", "unit": "µg/mL"}, {"measurement": "Ki", "setting": "[2]", "result": 5.25, "unit": "µM"}]}
{"smiles": "CCN(CC)c1ccc(NC(=O)CC(=O)NN)cc1", "values": [{"measurement": "MIC", "setting": "[1]", "result": 100, "unit": "µg/mL"}, {"measurement": "Ki", "setting": "[2]", "result": 13.1, "unit": "µM"}]}
{"smiles": "CCCc1ccc(NC(=O)CC(=O)NN)cc1", "values": [{"measurement": "MIC", "setting": "[1]", "result": 12.5, "unit": "µg/mL"}, {"measurement": "Ki", "setting": "[2]", "result": 9.04, "unit": "µM"}]}
{"smiles": "NNC(=O)CC(=O)NCc1ccco1", "values": [{"measurement": "MIC", "setting": "[1]", "result": "> 100", "unit": "µg/mL"}, {"measurement": "Ki", "setting": "[2]", "result": 18.5, "unit": "µM"}]}
{"smiles": "NNC(=O)CC(=O)Nc1cccc([N+](=O)[O-])c1", "values": [{"measurement": "MIC", "setting": "[1]", "result": "> 100", "unit": "µg/mL"}, {"measurement": "Ki", "setting": "[2]", "result": 12.5, "unit": "µM"}]}
{"smiles": "NNC(=O)CC(=O)Nc1ccc(F)c(Cl)c1", "values": [{"measurement": "MIC", "setting": "[1]", "result": 50, "unit": "µg/mL"}, {"measurement": "Ki", "setting": "[2]", "result": 3.53, "unit": "µM"}]}
{"smiles": "NNC(=O)CC(=O)Nc1ccc(Cl)c(Cl)c1", "values": [{"measurement": "MIC", "setting": "[1]", "result": "> 100", "unit": "µg/mL"}, {"measurement": "Ki", "setting": "[2]", "result": 9.21, "unit": "µM"}]}
{"smiles": "NNC(=O)CC(=O)Nc1ccccc1C(=O)O", "values": [{"measurement": "MIC", "setting": "[1]", "result": 50, "unit": "µg/mL"}, {"measurement": "Ki", "setting": "[2]", "result": 7.32, "unit": "µM"}]}
{"smiles": "NNC(=O)CC(=O)Nc1ccc([N+](=O)[O-])cc1", "values": [{"measurement": "MIC", "setting": "[1]", "result": "> 100", "unit": "µg/mL"}, {"measurement": "Ki", "setting": "[2]", "result": 10.8, "unit": "µM"}]}
{"smiles": "NNC(=O)c1ccncc1", "note": "[ISONIAZID]", "values": [{"measurement": "MIC", "setting": "[1]", "result": 0.02, "unit": "µg/mL"}]}
{"smiles": "NNC(=O)CC(=O)Nc1ccccc1[N+](=O)[O-]", "values": [{"measurement": "MIC", "setting": "[1]", "result": "> 100", "unit": "µg/mL"}, {"measurement": "Ki", "setting": "[2]", "result": 22.9, "unit": "µM"}]}
{"smiles": "NNC(=O)CC(=O)Nc1cc(Cl)cc(Cl)c1", "values": [{"measurement": "MIC", "setting": "[1]", "result": "> 100", "unit": "µg/mL"}, {"measurement": "Ki", "setting": "[2]", "result": 7.68, "unit": "µM"}]}
{"smiles": "CO[C@H]1/C=C/O[C@@]2(C)Oc3c(C)c(O)c4c(O)c(c(/C=N/N5CCN(C)CC5)c(O)c4c3C2=O)NC(=O)/C(C)=C\\C=C\\[C@H](C)[C@H](O)[C@@H](C)[C@@H](O)[C@@H](C)[C@H](OC(C)=O)[C@@H]1C", "note": "[RIFAMPIN]", "values": [{"measurement": "MIC", "setting": "[1]", "result": 0.01, "unit": "µg/mL"}]}
